From ChEMBL document CHEMBL4325899, “Synthesis and photocytotoxic activity of [1,2,3]triazolo[4,5-h][1,6]naphthyridines and [1,3]oxazolo[5,4-h][1,6]naphthyridines” (Eur J Med Chem, 2019)
Active and inactive are the calls of the source. The calls are words filed in the database; no cut-off is given here.

How the values were obtained:
MCF7 [1] = assay: Induction of lysosomal activation in human MCF7 cells at 2 uM after 20 mins in presence of UV irradiation by Lysotracker Green DND 26 staining-based confocal microscopic analysis; format: functional, cell-based
Method in brief: (§1)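 MCF7 cells (4x10⁵) on glass slides were loaded with LysoTracker Green DND-26 (175 nM) for 45 min in phenol-red-free, serum-free medium, before 2 µM compound with or without UV activation. Cells were fixed in 2% PFA 20 min or 2 h after UV and imaged confocally (ex 488 nm, em 500–530 nm). Controls were untreated cells with and without irradiation, and cells given PMA (400 nM).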

MCF7 [2] = assay: Cell cycle arrest in human MCF7 cells assessed as accumulation at subG1 phase at EC25 after 24 hrs under UV-irradiation by propidium iodide staining-based flow cytometric analysis (reference value: 4.8%); format: functional
A-375 = assay: Phototoxicity index, ratio of CC50 for human A375 cells to EC50 for human A375 cells under UV irradiation at 1.5 J/cm2
MCF7 [3] = assay: Induction of apoptosis in human MCF7 cells assessed as apoptotic cells at EC25 to EC75 after 4 hrs in presence of photoirradiation by Annexin V-FITC/propidium iodide staining-based flow cytometric analysis relative to control; format: functional
MCF7 [4] = assay: Cell cycle arrest in human MCF7 cells assessed as accumulation of cells at G0/G1 phase at EC50 after 24 hrs under UV-irradiation by propidium iodide staining-based flow cytometric analysis (reference value: 44.2%); format: functional
HT-29 = assay: Phototoxicity index, ratio of CC50 for human HT-29 cells to EC50 for human HT-29 cells under UV irradiation at 1.5 J/cm2
[5] = Dark toxicity against human A375 cells preincubated for 5 mins followed by compound washout and measured after 72 hrs by MTT assay; format: cell-based, A-375
Method in brief: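 Cells were plated and allowed to attach overnight. Compounds were diluted in DMSO (0.5% final), with each concentration in triplicate, and applied for 5 min. Cells were then washed in PBS and given fresh medium. Without irradiation, cells were held 72 h at up to 50 μM. MTT (5 mg/mL stock) was added for 4 h, crystals were dissolved in SDS/HCl overnight, and absorbance was read at 540 nm. CC50 is the concentration killing 50% of cells, taken as the mean of at least three experiments.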

MCF7 [6] = assay: Phototoxicity against human MCF7 cells preincubated for 5 mins followed by compound washout and subsequent UV irradiation at 1.5 J/cm2 for 5 mins measured after 72 hrs by MTT assay; format: functional, cell-based; conditions: MCF7, light or radiation study
Method in brief: (§2)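 Compounds were diluted in DMSO (0.5% final), applied in triplicate for 5 min, then washed out with PBS. After medium removal, cells were irradiated on ice for 5 min at 365 nm (1.5 J/cm²) and then kept 72 h at 37 °C. Viability was read by MTT at 540 nm and expressed relative to 0.5% DMSO controls given the same treatment. EC50 is the concentration killing 50%, as the mean ± SD of at least three experiments.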

[7] = Selectivity index, ratio of EC50 for human MCF10A cells under UV irradiation at 1.5 J/cm2 to EC50 for human HT-29 cells under UV irradiation at 1.5 J/cm2; format: toxicity; conditions: MCF10A cells versus HT-29 cells, read-out: Ratio EC50
Method in brief: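 SI is the EC50 under irradiation in non-tumor MCF10A cells divided by the EC50 under irradiation in the tumor line. Both were MTT read-outs 72 h after 1.5 J/cm² at 365 nm.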

MCF7 [8] = assay: Cell cycle arrest in human MCF7 cells assessed as accumulation of cells at S phase at EC75 after 24 hrs under UV-irradiation by propidium iodide staining-based flow cytometric analysis (reference value: 24.7%); format: functional
MCF7 [9] = assay: Cell cycle arrest in human MCF7 cells assessed as accumulation of cells at G2/M phase at EC50 after 24 hrs under UV-irradiation by propidium iodide staining-based flow cytometric analysis (reference value: 26.3%); format: functional
MCF7 [10] = assay: Cell cycle arrest in human MCF7 cells assessed as accumulation of cells at G0/G1 phase at EC75 after 24 hrs under UV-irradiation by propidium iodide staining-based flow cytometric analysis (reference value: 44.2%); format: functional
MCF-10A = assay: Phototoxicity against human MCF10A cells preincubated for 5 mins followed by compound washout and subsequent UV irradiation at 1.5 J/cm2 for 5 mins measured after 72 hrs by MTT assay; format: cell-based; conditions: light or radiation study; method in brief: as §2
MCF7 [11] = assay: Cell cycle arrest in human MCF7 cells assessed as accumulation at S phase at EC25 after 24 hrs under UV-irradiation by propidium iodide staining-based flow cytometric analysis (reference value: 24.7%); format: functional
[12] = Solubility of the compound in DMSO; format: physicochemical
MCF7 [13] = assay: Induction of lysosomal activation in human MCF7 cells assessed as late apoptotis at 2 uM after 2 hrs in presence of UV irradiation by Lysotracker Green DND 26 staining-based confocal microscopic analysis; format: functional, cell-based; method in brief: as §1
MCF7 [14] = assay: Induction of ROS generation in human MCF7 cells at 0.5 to 2 uM preincubated for 30 mins followed by irradiation at 1.5 J/cm2 for 2 hrs in presence of NAC by H2DCFDA probe-based fluorescence assay; format: functional, cell-based
Method in brief: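 This is the DCF assay in MCF7 cells run as for irradiated samples (30 min compound, 10 µM H2DCFDA, 1.5 J/cm²). Before treatment, cells were pre-incubated with N-acetylcysteine at […]. Fluorescence was read 2 h after light exposure, relative to irradiated untreated controls, with three independent experiments.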

MCF7 [15] = assay: Induction of mitochondrial dysfunction in human MCF7 cells assessed as organelle swelling at 2 uM after 120 mins in presence of UV irradiation by Mitotracker Orange CMTM-ROS staining-based confocal microscopic analysis; format: functional, cell-based
Method in brief: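 MCF7 cells (4x10⁵) were plated on glass slides for 24 h. They were then loaded with MitoTracker Orange CMTM-ROS (150 nM) for 45 min in phenol-red-free, serum-free medium, before 2 µM compound and UV photoactivation. Cells were fixed in 2% PFA 20 min or 2 h after UV and imaged confocally (ex 543 nm, em 560–620 nm). PMA (400 nM) served as ROS-inducer control.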

MCF7 [16] = assay: Induction of ROS generation in human MCF7 cells at 0.5 to 2 uM preincubated for 30 mins followed by irradiation at 1.5 J/cm2 for 2 hrs by H2DCFDA probe-based fluorescence assay (reference value: 100%); format: functional
Method in brief: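 MCF7 cells (3x10⁴) were plated 24 h ahead to reach 80–90% confluence. Compounds were applied for 30 min in phenol-red-free, serum-free medium, and H2DCFDA (10 µM) was added 15 min before irradiation (1.5 J/cm², ~365 nm) or no irradiation. DCF fluorescence (485/535 nm) was read 2 h after light and expressed relative to untreated controls (100%). PMA (400 nM) served as positive control; three independent experiments.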

MCF7 [17] = assay: Cell cycle arrest in human MCF7 cells assessed as accumulation of cells at G2/M phase at EC75 after 24 hrs under UV-irradiation by propidium iodide staining-based flow cytometric analysis (reference value: 26.3%); format: functional
[18] = Phototoxicity index, ratio of CC50 for human MCF10A cells to EC50 for human MCF10A cells under UV irradiation at 1.5 J/cm2; format: cell-based, MCF-10A; conditions: read-out: Ratio CC50/EC50

Q: For COc1ccc(-c2nc3c(nc(C)c4ccc(-c5ccccc5)nc43)o2)cc1, which Activity (MCF7 [1]) is on record?
A: Active

Q: And the Activity (MCF7 [2])?
A: 4.3%

Q: And the “Ratio CC50/EC50” value (A-375)?
A: >4545

Q: And the Activity (MCF7 [3])?
A: 34 - 50%

Q: And the Activity (MCF7 [4])?
A: 43.1%

Q: What about the “Ratio CC50/EC50” value (HT-29) of the same compound?
A: >4167

Q: And the CC50 at 72 h [5]?
A: > 50000 nM

Q: What about the EC50 (MCF7 [6]) of the same compound?
A: 10 nM

Q: And the selectivity ratio [7]?
A: 72

Q: What about the Activity (MCF7 [8]) of the same compound?
A: 26.3%

Q: What about the Activity (MCF7 [9]) of the same compound?
A: 26.9%

Q: What about the Activity (MCF7 [10]) of the same compound?
A: 42.4%

Q: What about the EC50 (MCF-10A) of the same compound?
A: 864 nM

Q: What about the Activity (MCF7 [11]) of the same compound?
A: 24.8%

Q: What about the solubility [12] of the same compound?
A: Soluble

Q: What about the Activity (MCF7 [13]) of the same compound?
A: Active

Q: What about the Activity (MCF7 [14]) of the same compound?
A: inactive

Q: And the Activity (MCF7 [15])?
A: Active

Q: What about the Activity (MCF7 [16]) of the same compound?
A: 227%

Q: What about the Activity (MCF7 [17]) of the same compound?
A: 26.9%

Q: What about the selectivity ratio [18] of the same compound?
A: > 58
